Reference: ChEMBL document CHEMBL1125330, “N-substituted pyrazino[2,3-c][1,2,6]thiadiazine 2,2-dioxides. A new class of diuretics” (J Med Chem, 1992)

What was measured:
[1] = organism: Rattus norvegicus; test: Dose required to produce increase in 50 % in urine production vs control groups; type: functional; details: Rattus norvegicus, Urine
Outline: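 Male Sprague-Dawley rats (HC/CFY, 175-200 g), fasted and water-deprived 18 h before and during the test. Compound dosed by gavage in 1% carboxymethyl cellulose/0.1% Tween 80, then water load 2.5 mL/100 g bw po. Urine collected 6 h in metabolic cages; Na+ by flame photometry. Effective doses vs vehicle controls derived by linear regression of dose-response data.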

[2] = tested on: Rattus norvegicus; test: Volume of urine 6 hr after the compound was administered 100 mg/kg po in rat; type: ADME, organism-based; set-up: dose 100 mg/kg, route oral; details: in vivo
Outline: (§1)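 Onset/duration protocol: male Sprague-Dawley rats (HC/CFY, 175-200 g), food and water withdrawn for 18 h before and during the test. Single gavage dose in 1% carboxymethyl cellulose/0.1% Tween 80 (0.5 mL/100 g bw), then distilled water load (2.5 mL/100 g bw po). Two rats per metabolic cage, six pairs per group. Urine collected at 0-1, 1-2, 2-3, 3-4 and 4-6 h; Na+ by flame photometry. Vehicle controls; nonpaired Student t-test.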

[3] = organism: Rattus norvegicus; test: Mean urinary output in rats (Control/Drug treatment value); value 24.2/47.6; type: ADME, organism-based, Urine; details: in vivo
Outline: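 Water-loaded male Sprague-Dawley rats (HC/CFY, 175-200 g), eight per group, deprived of food and water 18 h. Single oral gavage of 20-25 mg/kg (some 10 mg/kg) in 1% CMC/0.1% Tween 80, then distilled water 2.5 mL/100 g bw po. Cumulative urine over 6 h in metabolic cages; mean mL/6 h/kg bw vs vehicle group.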

[4] = tested on: Rattus norvegicus; test: Volume of urine 1 hr after the compound was administered 100 mg/kg po in rat; type: ADME, organism-based; set-up: dose 100 mg/kg, route oral; details: in vivo; outline: as §1
[5] = tested on: Rattus norvegicus; test: Mean urinary output in rats when compound administered at 5 mg/kg po and vehicle dosed at 18.56 umol/kg; type: ADME, organism-based, Urine; set-up: dose 5 mg/kg, route oral; details: in vivo
Outline: (§2)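 Water-loaded male Sprague-Dawley rats (HC/CFY, 175-200 g) fasted and without water for 18 h. Oral gavage of 2.5-160 mg/kg in 1% CMC with 0.1% Tween 80, then distilled water 2.5 mL/100 g po. Urine collected 6 h in metabolic cages, mean output in mL/6 h/kg bw. Unpaired Student t-test against vehicle; dose-response by linear regression.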

[6] = tested on: Rattus norvegicus; test: Mean sodium excretion in rats when compound administered at 10 mg/kg po and vehicle dosed at 37.13 umol/kg; type: ADME, organism-based; set-up: dose 10 mg/kg, route oral; details: in vivo
Outline: (§3)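 Male Sprague-Dawley rats (HC/CFY, 175-200 g) fasted and water-deprived 18 h before and during the test. Dosed by gavage at 2.5-160 mg/kg in 1% carboxymethyl cellulose/0.1% Tween 80, 0.5 mL/100 g bw. Immediately hydrated with water (2.5 mL/100 g bw, po). Urine collected 6 h in metabolic cages; Na+ and K+ by flame photometry; mean mequiv/6 h/kg bw; nonpaired Student t-test.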

[7] = tested on: Rattus norvegicus; test: Mean potassium excretion in rats when compound administered at 160 mg/kg po and vehicle dosed at 594.07 umol/kg; type: ADME, organism-based; set-up: dose 160 mg/kg, route oral; details: in vivo
Outline: (§4)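 Male Sprague-Dawley rats (HC/CFY, 175-200 g), no food or water for 18 h before and during the test. Single gavage dose (2.5-160 mg/kg; vehicle 1% carboxymethyl cellulose/0.1% Tween 80, 0.5 mL/100 g bw), then distilled water 2.5 mL/100 g bw po. Individual metabolic cages, 6 h urine. K+ by flame photometry, Cl- colorimetric, as mequiv/6 h/kg bw; unpaired Student t-test vs control.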

[8] = tested on: Rattus norvegicus; test: Mean urinary output in rats when compound administered at 0 mg/kg po and vehicle dosed at 0 umol/kg; type: ADME, organism-based, Urine; set-up: dose 0 mg/kg, route oral; details: in vivo; outline: as §2
[9] = tested on: Rattus norvegicus; test: Volume of urine 3h after the compound was administered 100 mg/kg po in rat; type: ADME, organism-based; set-up: dose 100 mg/kg, route oral; details: in vivo; outline: as §1
[10] = tested on: Rattus norvegicus; test: Mean Chlorine excretion in rats when compound administered at 10 mg/kg po and vehicle dosed at 37.13 umol/kg; type: ADME, organism-based; set-up: dose 10 mg/kg, route oral; details: in vivo; outline: as §4
[11] = tested on: Rattus norvegicus; test: Mean sodium excretion in rats when compound administered at 2.5 mg/kg po and vehicle dosed at 9.28 umol/kg; type: ADME, organism-based; set-up: dose 2.5 mg/kg, route oral; details: in vivo; outline: as §3
[12] = tested on: Rattus norvegicus; test: Mean sodium excretion in rats when compound administered at 20 mg/kg po and vehicle dosed at 74.26 umol/kg; type: ADME, organism-based; set-up: dose 20 mg/kg, route oral; details: in vivo; outline: as §3
[13] = tested on: Rattus norvegicus; test: Urinary sodium 2 hr after the compound was administered 100 mg/kg po in rat; type: ADME, organism-based, Urine; set-up: dose 100 mg/kg, route oral; details: in vivo
Outline: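 Onset and duration study in fasted, water-loaded male Sprague-Dawley rats housed two per metabolic cage, six pairs per group. Single oral dose given, then water 2.5 mL/100 g po. Urine volume and sodium (flame photometry) measured over 0-1, 1-2, 2-3, 3-4 and 4-6 h intervals. Mean values compared with vehicle by Student t-test.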

[14] = tested on: Rattus norvegicus; test: Mean Chlorine excretion in rats when compound administered at 20 mg/kg po and vehicle dosed at 74.26 umol/kg; type: ADME, organism-based; set-up: dose 20 mg/kg, route oral; details: in vivo; outline: as §4
[15] = organism: Rattus norvegicus; test: Mean sodium excretion in rats (Control/Drug treatment value); value 0.35/2.88; type: ADME, organism-based; details: in vivo
[16] = tested on: Rattus norvegicus; test: Mean sodium excretion in rats when compound administered at 40 mg/kg po and vehicle dosed at 148.52 umol/kg; type: ADME, organism-based; set-up: dose 40 mg/kg, route oral; details: in vivo; outline: as §3
[17] = tested on: Rattus norvegicus; test: Mean Chlorine excretion in rats when compound administered at 40 mg/kg po and vehicle dosed at 148.52 umol/kg; type: ADME, organism-based; set-up: dose 40 mg/kg, route oral; details: in vivo; outline: as §4
[18] = tested on: Rattus norvegicus; test: Mean potassium excretion in rats when compound administered at 20 mg/kg po and vehicle dosed at 74.26 umol/kg; type: ADME, organism-based; set-up: dose 20 mg/kg, route oral; details: in vivo; outline: as §4
[19] = tested on: Rattus norvegicus; test: Post dosing time interval of maximum activity; type: functional
Outline: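 Interval of peak activity taken from timed urine collections (0-1, 1-2, 2-3, 3-4, 4-6 h) after a single oral dose in water-loaded fasted rats, […]. Urine volume and Na+ excretion followed over time.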

Question: Which results are given for CCc1nc2c(nc1C)C(N)=NS(=O)(=O)N2CC?
Answer: ED50 [1]: 9.17 mg/kg; Urine volume [2]: 1.99 mL; V [3]: 2; Urine volume [4]: 1.84 mL; V [5]: 25.06 ml 6hr-1 (kg of body weight)-1; Na [6]: 1.21 m equiv 6hr-1 kg-1 (body weight)-1; K [7]: 2.35 m equiv 6hr-1 kg-1 (body weight)-1; V [8]: 21.96 ml 6hr-1 (kg of body weight)-1; Urine volume [9]: 5.52 mL; Cl- [10]: 2.67 m equiv 6hr-1 kg-1 (body weight)-1; Na [11]: 0.45 m equiv 6hr-1 kg-1 (body weight)-1; Na [12]: 1.7 m equiv 6hr-1 kg-1 (body weight)-1; Urinary Na+ [13]: 0.67 m equiv; Cl- [14]: 3.99 m equiv 6hr-1 kg-1 (body weight)-1; Na [15]: 8.2; Na [16]: 3.63 m equiv 6hr-1 kg-1 (body weight)-1; Cl- [17]: 6.37 m equiv 6hr-1 kg-1 (body weight)-1; K [18]: 0.63 m equiv 6hr-1 kg-1 (body weight)-1; Time [19]: 2 h
